The source of these data is ChEMBL document CHEMBL3352499, “One pot three components microwave assisted and conventional synthesis of new 3-(4-chloro-2-hydroxyphenyl)-2-(substituted) thiazolidin-4-one as antimicrobial agents” (Bioorg Med Chem Lett, 2014).

pIC50: −log10 of the molar value. In brackets after ≈: the same amount, converted by molar mass.

Experiment [1] relates to Candida albicans. Kind of experiment: Fungicidal activity against Candida albicans NCIM-3471 after 48 to 72 hrs by two fold serial macrodilution technique. The experiment is classed as functional. The method in brief:
(§1)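 Serial subcultivation followed 72 h of exposure to compounds dissolved in saline containing 5% DMSO. MBC/MFC was the lowest concentration with no visible growth, taken as 99.5% killing of the original inoculum. Runs were in triplicate, with the mean reading used.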

Experiment [2] relates to Salmonella typhimurium. Briefly: Antimicrobial activity against […] after 20 hrs by two fold serial macrodilution technique. Type of experiment: functional, Salmonella enterica subsp. enterica serovar Typhimurium. Particulars: Salmonella enterica. The procedure, abridged: (§2)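 Serial macrodilution in 96-well microtiter plates. Compounds were dissolved in saline (0.8% NaCl) containing 5% DMSO, and strains were incubated with a range of concentrations for 20 h at 37 °C on a rotary shaker (160 rpm). MIC was the lowest concentration without growth. Runs were in triplicate, with the mean taken. The negative control was 5% DMSO.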

The subject of experiment [3] is Bacillus subtilis. Kind of experiment: Antimicrobial activity against Bacillus subtilis NCIM-2063 after 20 hrs by two fold serial macrodilution technique. Type of experiment: functional. Particulars: NCIM-2063, 20 h. The method in brief: as §2
Experiment [4] concerns Aspergillus flavus. Briefly: Fungicidal activity against Aspergillus flavus NCIM-539 after 48 to 72 hrs by two fold serial macrodilution technique. The experiment is classed as functional. The method in brief:
as §1

The test system of the next experiment is MCF7. Kind of experiment: Cytotoxicity against human MCF7 cells by SRB method. Type of experiment: cell-based. The method in brief: (§3)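 SRB colorimetric growth assay. IC50, in µM, was the concentration inhibiting cell growth by 50% relative to untreated control cells. Runs were in triplicate in three independent experiments, with means reported. The positive control was doxorubicin.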

Experiment [5] has as its system Staphylococcus aureus. Kind of experiment: Antimicrobial activity against Staphylococcus aureus NCIM-2901 after 20 hrs by two fold serial macrodilution technique. Type of experiment: functional. The following applies: NCIM-2901, 20 h. The method in brief:
as §2

Experiment [6] deals with Salmonella typhimurium. Kind of experiment: Bactericidal activity against […] after 72 hrs by two fold serial macrodilution technique. The experiment is classed as functional, Salmonella enterica subsp. enterica serovar Typhimurium. The following applies: Salmonella enterica. The method in brief:
as §1

Experiment [7] deals with Bacillus subtilis. Briefly: Bactericidal activity against Bacillus subtilis NCIM-2063 after 72 hrs by two fold serial macrodilution technique. The experiment is classed as functional. The following applies: NCIM-2063, 72 h. The procedure, abridged: as §1
The test system of experiment [8] is Aspergillus niger. Briefly: Fungicidal activity against Aspergillus niger NCIM-1196 after 48 to 72 hrs by two fold serial macrodilution technique. Type of experiment: functional. The procedure, abridged: as §1
Experiment [9] relates to Cryptococcus neoformans. Briefly: Fungicidal activity against Cryptococcus neoformans NCIM-3378 after 48 to 72 hrs by two fold serial macrodilution technique. The experiment is classed as functional. The procedure, abridged:
as §1

Experiment [10] concerns Aspergillus niger. Kind of experiment: Antimicrobial activity against Aspergillus niger NCIM-1196 after 20 hrs by two fold serial macrodilution technique. Type of experiment: functional. Particulars: NCIM-1196, 20 h.
Experiment [11] has as its system Cryptococcus neoformans. Kind of experiment: Antimicrobial activity against Cryptococcus neoformans NCIM-3378 after 20 hrs by two fold serial macrodilution technique. The experiment is classed as functional. Particulars: NCIM-3378, 20 h.
For experiment [12], the system named is Staphylococcus aureus. Kind of experiment: Bactericidal activity against Staphylococcus aureus NCIM-2901 after 72 hrs by two fold serial macrodilution technique. Type of experiment: functional. The following applies: NCIM-2901, 72 h. The procedure, abridged: as §1
For experiment [13], the system named is Candida albicans. Briefly: Antimicrobial activity against Candida albicans NCIM-3471 after 20 hrs by two fold serial macrodilution technique. Type of experiment: functional. The following applies: NCIM-3471, 20 h.
In experiment [14] the test system is Aspergillus flavus. Kind of experiment: Antimicrobial activity against Aspergillus flavus NCIM-539 after 20 hrs by two fold serial macrodilution technique. Type of experiment: functional. Particulars: NCIM-539, 20 h.
The test system of experiment [15] is Escherichia coli. Briefly: Bactericidal activity against Escherichia coli NCIM-2256 after 72 hrs by two fold serial macrodilution technique. The experiment is classed as functional. Particulars: NCIM-2256, 72 h. The procedure, abridged:
as §1

For experiment [16], the system named is Escherichia coli. Briefly: Antimicrobial activity against Escherichia coli NCIM-2256 after 20 hrs by two fold serial macrodilution technique. The experiment is classed as functional. The following applies: NCIM-2256, 20 h. The procedure, abridged:
as §2

The next experiment has as its system HeLa. Kind of experiment: Cytotoxicity against human HeLa cells by SRB method. The experiment is classed as cell-based. The method in brief:
as §3

As usually defined, the MFC is the smallest concentration meeting the test's criterion for killing the fungus. Lower therefore signals greater fungicidal potency. One may read the MIC as the lowest concentration found to suppress growth. Broadly, the pIC50 is the IC50 on a negative log10 scale, so that one unit is a factor of ten. As usually defined, the MBC is the smallest concentration meeting the test's criterion for killing. A higher MBC goes with weaker bactericidal potency. As to `O=C1CSC(c2ccccc2Cl)N1c1ccc(Cl)cc1O` (stereo not given), the MFC with Candida albicans [1] was found to be 140 µg/mL (≈ 411 µM); with Aspergillus flavus [4], 50 µg/mL (≈ 147 µM); against Aspergillus niger [8] it was 155 µg/mL (≈ 456 µM); in the experiment with Cryptococcus neoformans [9] it was 135 µg/mL (≈ 397 µM). Besides, the MIC against Salmonella typhimurium [2] was found to be 65 µg/mL (≈ 191 µM); against Bacillus subtilis [3], 20 µg/mL (≈ 58.8 µM); with Staphylococcus aureus [5], 35 µg/mL (≈ 103 µM); with Aspergillus niger [10] it was 100 µg/mL (≈ 294 µM); in the experiment on Cryptococcus neoformans [11] it was 90 µg/mL (≈ 265 µM); against Candida albicans [13], 55 µg/mL (≈ 162 µM). Further, the values for the MIC against Aspergillus flavus [14] and with Escherichia coli [16] were 35 µg/mL (≈ 103 µM) and 80 µg/mL (≈ 235 µM), respectively. Besides, the figures for the pIC50 in the experiment with MCF7 and in the experiment with HeLa were 4.25 and 4.20, respectively. Also, the MBC in the experiment with Salmonella typhimurium [6] is 135 µg/mL (≈ 397 µM); in the experiment on Bacillus subtilis [7], 40 µg/mL (≈ 118 µM); in the experiment on Staphylococcus aureus [12], 55 µg/mL (≈ 162 µM); in the experiment on Escherichia coli [15], 140 µg/mL (≈ 411 µM).

Regarding `OC(Cn1cncn1)(Cn1cncn1)c1ccc(F)cc1F` [FLUCONAZOLE], the MFC came to 22.5 µg/mL (≈ 73.5 µM) in the experiment with Candida albicans [1], 16.5 µg/mL (≈ 53.9 µM) against Aspergillus flavus [4], 16.5 µg/mL (≈ 53.9 µM) in the experiment on Aspergillus niger [8] and 16.5 µg/mL (≈ 53.9 µM) with Cryptococcus neoformans [9]. Further, the MIC in the experiment on Aspergillus niger [10] came out at 6.25 µg/mL (≈ 20.4 µM); with Cryptococcus neoformans [11] it was 6.25 µg/mL (≈ 20.4 µM); against Candida albicans [13], 10 µg/mL (≈ 32.7 µM); with Aspergillus flavus [14], 6.25 µg/mL (≈ 20.4 µM).

In the case of `O=C1CSC(c2ccc(Cl)cc2Cl)N1c1ccc(Cl)cc1O` (stereo not given), the MFC in the experiment with Candida albicans [1] was found to be 160 µg/mL (≈ 427 µM); with Aspergillus flavus [4], 140 µg/mL (≈ 374 µM); against Aspergillus niger [8] it was 145 µg/mL (≈ 387 µM); against Cryptococcus neoformans [9], 150 µg/mL (≈ 400 µM). For the same compound, the minimal inhibitory concentration (MIC) was 75 µg/mL (≈ 200 µM) against Salmonella typhimurium [2]; 80 µg/mL (≈ 214 µM) with Bacillus subtilis [3]; 90 µg/mL (≈ 240 µM) with Staphylococcus aureus [5]; 70 µg/mL (≈ 187 µM) in the experiment on Aspergillus niger [10]; 100 µg/mL (≈ 267 µM) with Cryptococcus neoformans [11]; 90 µg/mL (≈ 240 µM) in the experiment with Candida albicans [13]. For the same compound, the MIC in the experiment on Aspergillus flavus [14] turned out to be 85 µg/mL (≈ 227 µM); against Escherichia coli [16] it was 70 µg/mL (≈ 187 µM). Moreover, the pIC50 with MCF7 was 4.32; in the experiment with HeLa, 4.31. Also, the minimal bactericidal concentration (MBC) was 155 µg/mL (≈ 414 µM) against Salmonella typhimurium [6], 160 µg/mL (≈ 427 µM) with Bacillus subtilis [7], 160 µg/mL (≈ 427 µM) in the experiment with Staphylococcus aureus [12] and 150 µg/mL (≈ 400 µM) against Escherichia coli [15].

Take `O=C1CSC(c2ccc(O)cc2)N1c1ccc(Cl)cc1O` (stereo not given): the MFC against Candida albicans [1] turned out to be 40 µg/mL (≈ 124 µM); against Aspergillus flavus [4] it was 35 µg/mL (≈ 109 µM); with Aspergillus niger [8], 115 µg/mL (≈ 357 µM). Further, the MIC against Salmonella typhimurium [2] was 25 µg/mL (≈ 77.7 µM); in the experiment with Bacillus subtilis [3], 15 µg/mL (≈ 46.6 µM); in the experiment with Staphylococcus aureus [5], 6 µg/mL (≈ 18.6 µM); against Aspergillus niger [10] it was 55 µg/mL (≈ 171 µM); with Cryptococcus neoformans [11], 60 µg/mL (≈ 186 µM); in the experiment on Candida albicans [13], 25 µg/mL (≈ 77.7 µM). Besides, the MIC in the experiment with Aspergillus flavus [14] and in the experiment with Escherichia coli [16] was 20 µg/mL (≈ 62.2 µM) in each case. The pIC50 is 4.23 in the experiment on MCF7 and 4.20 with HeLa. The MBC in the experiment with Salmonella typhimurium [6] turned out to be 45 µg/mL (≈ 140 µM); with Bacillus subtilis [7], 25 µg/mL (≈ 77.7 µM); with Staphylococcus aureus [12], 20 µg/mL (≈ 62.2 µM); against Escherichia coli [15], 35 µg/mL (≈ 109 µM).

Regarding `CC1(C)S[C@@H]2[C@H](NC(=O)[C@H](N)c3ccccc3)C(=O)N2[C@H]1C(=O)O` [AMPICILLIN], the MIC against Salmonella typhimurium [2], against Bacillus subtilis [3], in the experiment on Staphylococcus aureus [5] and with Escherichia coli [16] was 12.5 µg/mL (≈ 35.8 µM) in each case. The MBC against Salmonella typhimurium [6], against Bacillus subtilis [7], with Staphylococcus aureus [12] and in the experiment with Escherichia coli [15] was 17.5 µg/mL (≈ 50.1 µM) in each case.

As for `COc1ccc(C2SCC(=O)N2c2ccc(Cl)cc2O)c(OC)c1` (stereo not given), the MFC against Candida albicans [1] was 17.5 µg/mL (≈ 47.8 µM); against Aspergillus flavus [4] it was 15 µg/mL (≈ 41 µM); with Aspergillus niger [8], 120 µg/mL (≈ 328 µM); in the experiment with Cryptococcus neoformans [9] it was 120 µg/mL (≈ 328 µM). The minimum inhibitory concentration (MIC) against Salmonella typhimurium [2] came out at 35 µg/mL (≈ 95.7 µM); in the experiment with Bacillus subtilis [3] it was 30 µg/mL (≈ 82 µM); against Staphylococcus aureus [5], 15 µg/mL (≈ 41 µM); against Aspergillus niger [10], 65 µg/mL (≈ 178 µM); against Cryptococcus neoformans [11] it was 70 µg/mL (≈ 191 µM); in the experiment on Candida albicans [13] it was 3 µg/mL (≈ 8.2 µM). Moreover, the minimum inhibitory concentration (MIC) in the experiment on Aspergillus flavus [14] is 10 µg/mL (≈ 27.3 µM); against Escherichia coli [16] it was 30 µg/mL (≈ 82 µM). For the same compound, the values for the pIC50 with MCF7 and in the experiment with HeLa were 4.16 and 4.17, respectively. The MBC in the experiment on Salmonella typhimurium [6] came to 45 µg/mL (≈ 123 µM); against Bacillus subtilis [7], 45 µg/mL (≈ 123 µM); with Staphylococcus aureus [12] it was 25 µg/mL (≈ 68.3 µM); against Escherichia coli [15], 50 µg/mL (≈ 137 µM).

`O=C1CSC(c2ccc(Cl)cc2)N1c1ccc(Cl)cc1O` (stereo not given): the MFC was 160 µg/mL (≈ 470 µM) with Candida albicans [1], 155 µg/mL (≈ 456 µM) with Aspergillus flavus [4], 165 µg/mL (≈ 485 µM) against Aspergillus niger [8] and 160 µg/mL (≈ 470 µM) against Cryptococcus neoformans [9]. Further, the minimum inhibitory concentration (MIC) against Salmonella typhimurium [2] turned out to be 65 µg/mL (≈ 191 µM); in the experiment on Bacillus subtilis [3] it was 25 µg/mL (≈ 73.5 µM); against Staphylococcus aureus [5], 20 µg/mL (≈ 58.8 µM); in the experiment on Aspergillus niger [10] it was 65 µg/mL (≈ 191 µM); in the experiment on Cryptococcus neoformans [11], 95 µg/mL (≈ 279 µM); in the experiment on Candida albicans [13], 70 µg/mL (≈ 206 µM). Also, the minimum inhibitory concentration (MIC) against Aspergillus flavus [14] came to 90 µg/mL (≈ 265 µM); against Escherichia coli [16], 50 µg/mL (≈ 147 µM). In addition, the pIC50 in the experiment with MCF7 is 4.25; with HeLa, 4.19. For the same compound, the MBC in the experiment on Salmonella typhimurium [6] came out at 155 µg/mL (≈ 456 µM); in the experiment with Bacillus subtilis [7], 45 µg/mL (≈ 132 µM); against Staphylococcus aureus [12], 45 µg/mL (≈ 132 µM); with Escherichia coli [15], 165 µg/mL (≈ 485 µM).
